From ChEMBL document CHEMBL4020824, “Discovery of Potent and Orally Bioavailable Dihydropyrazole GPR40 Agonists” (J Med Chem, 2018)
pIC50: −log10 of the molar value. Activity calls are given as the source filed them.

Assays:
Mus musculus [1] = assay: Toxicity in C57BL/6J mouse assessed as induction of hypoglycemia effect at 1 mg/kg, po administered 1 hr prior to glucose challenge measured after 120 mins by IPGTT; format: organism-based; settings: in vivo, 2 h
[2] = Cmax in C57BL6 mouse at 1 mg/kg, po administered as single dose measured up to 24 hrs post dose by LC-MS/MS analysis; format: ADME, organism-based; design: dose 1 mg/kg, route oral; settings: in vivo
[3] = Clearance in cynomolgus monkey at 0.5 mg/kg, iv administered as single dose measured up to 24 hrs post dose by LC-MS/MS analysis; format: ADME, organism-based, Macaca fascicularis; settings: in vivo
[4] = Oral bioavailability in C57BL6 mouse at 1 mg/kg administered as single dose measured up to 24 hrs post dose by LC-MS/MS analysis; format: ADME, organism-based; settings: in vivo
[5] = Tmax in Beagle dog at 1 mg/kg, po administered as single dose measured up to 24 hrs post dose by LC-MS/MS analysis; format: ADME, organism-based, Canis lupus familiaris; settings: in vivo
[6] = Volume of distribution at steady state in cynomolgus monkey at 0.5 mg/kg, iv administered as single dose measured up to 24 hrs post dose by LC-MS/MS analysis; format: ADME, organism-based, Macaca fascicularis; settings: in vivo, read-out: Vdss
Mus musculus [7] = assay: Antidiabetic activity in C57BL/6J mouse assessed as glucose lowering effect at 0.1 mg/kg, po administered 1 hr prior to glucose challenge measured after 120 mins by IPGTT; format: functional, organism-based
Homo sapiens = species on record: Homo sapiens; assay: Inhibition of FFAR (unknown origin) at <10 uM
Summary of the method: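 Part of a proprietary selectivity counterscreen panel covering GPCRs (including the related free fatty acid receptors), nuclear hormone receptors, transporters, ion channels and hERG. Activity was scored against a 10 µM threshold.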

[8] = molecular target: T1, Amine oxidase [flavin-containing] B (Homo sapiens, UniProt P27338); assay: Inhibition of MAO-B (unknown origin)
T1 sequence (P27338 whole entry): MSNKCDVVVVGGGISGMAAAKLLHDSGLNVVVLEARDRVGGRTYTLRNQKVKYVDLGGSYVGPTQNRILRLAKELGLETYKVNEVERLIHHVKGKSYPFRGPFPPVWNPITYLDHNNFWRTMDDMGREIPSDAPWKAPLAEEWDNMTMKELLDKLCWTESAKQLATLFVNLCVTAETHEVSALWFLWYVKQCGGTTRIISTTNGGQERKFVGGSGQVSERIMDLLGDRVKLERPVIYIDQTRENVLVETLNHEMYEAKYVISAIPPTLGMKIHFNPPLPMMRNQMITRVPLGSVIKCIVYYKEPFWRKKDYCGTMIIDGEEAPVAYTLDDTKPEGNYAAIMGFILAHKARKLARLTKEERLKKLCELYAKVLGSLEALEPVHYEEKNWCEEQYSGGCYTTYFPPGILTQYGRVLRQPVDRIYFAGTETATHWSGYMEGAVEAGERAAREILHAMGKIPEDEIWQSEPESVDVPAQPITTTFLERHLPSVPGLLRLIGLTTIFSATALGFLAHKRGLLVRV

[9] = Cmax in cynomolgus monkey at 1 mg/kg, po administered as single dose measured up to 24 hrs post dose by LC-MS/MS analysis; format: ADME, organism-based, Macaca fascicularis; design: dose 1 mg/kg, route oral; settings: in vivo

Cmax [2]: 6 µM
clearance [3]: 0.7 mL/min/kg
bioavailability [4]: 100%
Tmax [5]: 48 min
Vd [6]: 0.7 L/kg
inhibition (Homo sapiens): inactive
pIC50 [8]: 5.22
Cmax [9]: 1.4 µM
Compound: COc1cc(N2CC[C@@H](Oc3ccc(N4N=C(C(F)(F)F)[C@@H](C)[C@@H]4CC(=O)O)cc3)[C@H](C)C2)c(Cl)cn1
Activity (Mus musculus [1]): Non-Toxic
Activity (Mus musculus [7]): Active
